Here are results for 6 compounds from ChEMBL document CHEMBL1811793, “Induced production of N-formyl alkaloids from Aspergillus fumigatus by co-culture with Streptomyces peucetius” (J Nat Prod, 2011).

The test system of assay [1] is Fusarium incarnatum. The assay is described as follows: Antimicrobial activity against Fusarium pallidoroseum at 50 ug/disk by Kirby-Bauer disk diffusion assay. It is filed as functional, organism-based.
Assay [2] deals with Candida albicans. Description: Antimicrobial activity against Candida albicans at 50 ug/disk by Kirby-Bauer disk diffusion assay. The assay is classed as functional, organism-based. A general note: A growth-free zone around the sample is the usual read-out of agar diffusion tests.
Assay [3] has as its system HOP-92. Description: Cytotoxicity against human HOP92 cells. The assay is classed as functional, cell-based. In short, it runs like this:
(§1)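 Run within the NCI-60 human tumour cell line screen panel.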

Assay [4] deals with NCI-H460. Description: Cytotoxicity against human NCI-H460 cells. It is filed as functional, cell-based. In short, it runs like this: as §1
In assay [5] the test system is SF-295. The assay is described as follows: Cytotoxicity against human SF295 cells. It is filed as functional, cell-based. A digest of the protocol: as §1
Assay [6] relates to U-251. The assay is described as follows: Cytotoxicity against human U251 cells. It is filed as functional, cell-based. A digest of the protocol: as §1
Assay [7] deals with Malme-3M. Description: Cytotoxicity against human MALME-3M cells. The assay is classed as functional, cell-based. A digest of the protocol: as §1
Assay [8] deals with SK-MEL-28. The assay is described as follows: Cytotoxicity against human SK-MEL-28 cells. It is filed as functional, cell-based. In short, it runs like this:
as §1

Assay [9] deals with SK-MEL-5. Description: Cytotoxicity against human SK-MEL-5 cells. It is filed as functional, cell-based. A digest of the protocol: as §1
Assay [10] relates to UACC-62. The assay is described as follows: Cytotoxicity against human UACC62 cells. It is filed as functional, cell-based. A digest of the protocol: as §1
In assay [11] the test system is SK-OV-3. The assay is described as follows: Cytotoxicity against human SKOV3 cells. The assay is classed as functional, cell-based. In short, it runs like this: as §1
In assay [12] the test system is A498. Description: Cytotoxicity against human A498 cells. It is filed as functional, cell-based. A digest of the protocol: as §1
Assay [13] has as its system ACHN. The assay is described as follows: Cytotoxicity against human ACHN cells. The assay is classed as functional, cell-based. In short, it runs like this:
as §1

The test system of assay [14] is MOLT-4. Description: Cytotoxicity against human MOLT4 cells. It is filed as functional, cell-based. In short, it runs like this: as §1
The test system of assay [15] is Escherichia coli. The assay is described as follows: Antimicrobial activity against Escherichia coli at 50 ug/disk by Kirby-Bauer disk diffusion assay. The assay is classed as functional, organism-based.
The subject of assay [16] is Staphylococcus aureus. Description: Antimicrobial activity against Staphylococcus aureus at 50 ug/disk by Kirby-Bauer disk diffusion assay. It is filed as functional, organism-based.
Assay [17] deals with Burkholderia thailandensis. The assay is described as follows: Antimicrobial activity against Burkholderia thailandensis at 50 ug/disk by Kirby-Bauer disk diffusion assay. It is filed as functional.

Active and inactive are the calls of the source. The calls are words filed in the database; no cut-off is given here.

As for `[C-]#[N+]C(=C\c1ccc(OC)cc1)/C(=C/c1ccc(OS(=O)(=O)O)cc1)[N+]#[C-]`, the outcome in assay [1], in assay [2], in assay [3], in [4], in [5] and in assay [6] was inactive. Also, the result in assay [7], in assay [8], in assay [9], in assay [10], in assay [11] and in assay [12] was inactive. In addition, the outcome in [13], in assay [14], in [15], in assay [16] and in [17] was inactive.
Take `COc1ccc(/C=C(NC=O)/C(=C/c2ccc(OS(=O)(=O)O)cc2)NC=O)cc1`: the outcome in [1], in [2], in assay [3], in assay [4], in assay [5] and in assay [6] was inactive. Moreover, the result in [7], in [8], in assay [9], in assay [10], in assay [11] and in [12] was inactive. The result in [13], in assay [14], in [15], in assay [16] and in assay [17] was inactive.
For the compound `[C-]#[N+]C(=C\c1ccc(OC)cc1)/C(=C/c1ccc(OC)cc1)[N+]#[C-]`, the outcome in [3], in [4], in assay [5], in assay [6], in assay [7] and in assay [8] was inactive. Also, the result in assay [9], in assay [10], in assay [11], in assay [12], in [13] and in [14] was inactive.
Consider `COc1ccc(/C=C(NC=O)/C(=C/c2ccc(O)cc2)NC=O)cc1`, for which the IC50 (in general, the concentration needed to halve the response being measured) is more than 2500 nM in assay [3]; 1840 nM in assay [4]; more than 2500 nM in assay [5]; more than 2500 nM in [6]; more than 2500 nM in assay [7]; 2030 nM in assay [8]. Also, the IC50 is more than 2500 nM in assay [9]; more than 2500 nM in assay [10]; 2130 nM in assay [11]; 1720 nM in [12]; 1370 nM in assay [13]; 1810 nM in assay [14].
As for `COc1ccc(/C=C(NC=O)/C(=C/c2ccc(OC)cc2)NC=O)cc1`, the IC50 stood at 890 nM in assay [3]; 1120 nM in assay [4]; 700 nM in assay [5]; 920 nM in assay [6]; 650 nM in assay [7]; 980 nM in assay [8]. The IC50 in assay [9] is 810 nM; in assay [10], 750 nM; in assay [11] it was 840 nM; in assay [12], 860 nM; in assay [13], more than 2500 nM; in assay [14], more than 2500 nM.
Consider `[C-]#[N+]C(=C\c1ccc(O)cc1)/C(=C/c1ccc(OC)cc1)[N+]#[C-]`, for which the result in assay [3], in assay [4], in assay [5], in assay [6], in assay [7] and in [8] was inactive. Moreover, the result in assay [9], in [10], in [11], in assay [12], in [13] and in [14] was inactive.
